Only some compounds are listed: those with a hit (about 2.2% of all), similar ones and a draw of the others.
FGF22 binding: binders of recombinant human FGF22 by thermal shift | Q9HCT0 | SYPRO orange fluorescence; percent of sucrose octasulfate shift, DMSO zero | activity (Tm shift, normalised), % at 9.99 µM | 340,000 tested, 1.5% active;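 active = mean Tm shift, scaled 0 neutral to 100 positive control, at about 1.3% or above, every replicate too, limit read from the data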
Target sequence (Q9HCT0 whole entry, looked up): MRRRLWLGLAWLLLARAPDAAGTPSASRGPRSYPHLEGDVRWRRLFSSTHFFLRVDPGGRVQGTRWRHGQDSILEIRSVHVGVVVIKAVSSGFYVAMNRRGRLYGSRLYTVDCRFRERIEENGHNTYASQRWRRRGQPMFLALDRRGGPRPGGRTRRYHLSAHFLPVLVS
dFosB act-1: mouse delta FosB homodimer activation; activation, % at 25 µM; purified delta FosB, TAMRA-CDK5 oligo fluorescence polarization; percent of positive-control signal above neutral wells; P13346; AID 493131; 340,000 tested, 0.99% active;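 active = mean activation above about 17%, with every replicate also reaching it, limit read from the data, passing the limit was not always enough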
S100A4 MyoIIA: S100A4-myosin IIA interaction inhibition; 360,000 tested, 0.14% active; inhibition, % at 10.7 µM; P26447; S100A4/TAMRA-MyoIIA peptide fluorescence polarization;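 active = mean inhibition of at least 70% across replicates, with every replicate also reaching that level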
Target sequence (P26447 whole entry, looked up): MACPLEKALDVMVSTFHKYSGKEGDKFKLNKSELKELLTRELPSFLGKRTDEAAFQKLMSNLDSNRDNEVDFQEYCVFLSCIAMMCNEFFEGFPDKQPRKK
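incubation = readout 5 min after mixing, signal stable up to 60 min | system = S100A4 monomer protein | buffer or medium = HEPES pH 7.2 with CaCl2, KCl, NaCl, DTT, Triton | benchmarks = neutral control DMSO, positive control TFP | also added = fluorescent myosin IIA peptide, 5 nM | compound dosing = one concentration per compound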
F508del corr: correctors of CFTR F508del function in bronchial epithelial cells; activity (quench increase), % at 7.58 µM; CFBE cells, YFP halide quenching; stimulated with forskolin plus potentiator P3; % fluorescence drop versus neutral controls; 350,000 tested, 0.36% active;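 active = mean added fluorescence quench of at least 8% versus neutral control, with both replicates also reaching 8%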;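 also: cells transiently co-express mutant CFTR-F508del with the halide-sensitive YFP; corrector assay measuring rescue of mutant channel to the surface after 24 h compound exposure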
dFosB act-2: enhances mouse delta FosB homodimer binding to DNA | shares compounds with dFosB act-1 | purified delta FosB, TAMRA-CDK5 oligo fluorescence polarization; normalised: neutral wells 0, positive control 100 | activation, % at 24.9 µM | 2,400 tested, under 10 active | AID 588690;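 active = highest replicate activation at or above 34% and every replicate reaching that threshold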;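 also: higher polarization means more probe DNA bound by delta FosB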
An asterisk follows results filed as active.

`COc1ccc(C=NNC(=O)c2ccccc2NS(=O)(=O)c2cccs2)cc1O` gave FGF22 binding 0, dFosB act-1 -8, S100A4 MyoIIA 3 and F508del corr 0.
O=C(Cn1nnc(-c2ccccc2NC(=O)c2ccccc2)n1)Nc1ccc2c(c1)OCCO2 was read as dFosB act-1 44* and dFosB act-2 2.
CCOc1ccc(C(C(=O)NCC2CCCO2)N(Cc2cccs2)C(=O)c2snc(C(N)=O)c2N)cc1 (configuration not stated) was read as FGF22 binding 0, dFosB act-1 21*, S100A4 MyoIIA 2, F508del corr 2 and dFosB act-2 6.
`CCCCCCc1cc2cc(S(=O)(=O)c3ccc(Cl)cc3)c(=O)oc2cc1O` gave FGF22 binding 0, dFosB act-1 6, S100A4 MyoIIA -9 and F508del corr 1.
Screening O=C(CN1C(=O)S/C(=C\c2ccccn2)C1=O)Nc1ccccc1 returned FGF22 binding 0, dFosB act-1 61*, S100A4 MyoIIA 1, F508del corr 1 and dFosB act-2 5.
Cc1ccc(OCCCCCCN2CCNCC2)c(Br)c1 was read as FGF22 binding 0, dFosB act-1 23*, S100A4 MyoIIA -7, F508del corr -9 and dFosB act-2 -2.
Cc1cc(C)cc(NC(=O)Cn2nnc(C(=O)NCc3ccc4c(c3)OCO4)c2N)c1 was read as FGF22 binding 0, dFosB act-1 77*, S100A4 MyoIIA -2, F508del corr 1 and dFosB act-2 2.
`S=C(Nc1cccc(Cl)c1)N(CCCN1CCCC1)Cc1cccn1Cc1ccc(Cl)cc1` gave FGF22 binding 0, dFosB act-1 13, S100A4 MyoIIA 7 and F508del corr -6.
Screening C[C@H](CO)N1C[C@H](C)[C@@H](CN(C)C(=O)Cc2ccccc2)OCCCC[C@H](C)Oc2ccc(NC(=O)Nc3ccc4c(c3)OCO4)cc2C1=O returned FGF22 binding 0, S100A4 MyoIIA -9 and F508del corr 0.
Screening COc1ccc(NC(=O)c2cccs2)cc1 returned dFosB act-1 -10.
CN(CC(=O)Nc1ccc(Cl)cc1)C(=O)CCc1nc2sc3c(c2c(=O)[nH]1)CCCC3 was read as FGF22 binding 0, dFosB act-1 29*, S100A4 MyoIIA 0, F508del corr 2 and dFosB act-2 1.
Cc1nnc(NC(=O)c2ccc(-c3cccc(C(F)(F)F)c3)o2)s1 was read as dFosB act-1 30* and dFosB act-2 inconclusive.
CCNC(=O)C[C@H]1CC[C@@H]2[C@H](COc3ccc(NC(=O)Nc4ccc(F)cc4)cc3C(=O)N2C)O1 was read as S100A4 MyoIIA -3 and F508del corr 0.
O=C(CSc1nc2c([nH]c3ccccc32)c(=O)n1-c1cccc(Cl)c1)N1CCOCC1 was read as FGF22 binding 0, dFosB act-1 55*, S100A4 MyoIIA -2, F508del corr -2 and dFosB act-2 4.
Screening O=C(COc1ccc2ccccc2c1Br)Nc1ncn[nH]1 returned FGF22 binding 0, dFosB act-1 25*, S100A4 MyoIIA -4, F508del corr -1 and dFosB act-2 6.
Screening Cc1ccc(CC2S/C(=N/N=C/c3ccco3)NC2=O)cc1 (configuration not stated) returned FGF22 binding 0, dFosB act-1 3, S100A4 MyoIIA 1 and F508del corr -1.
COc1ccc(Br)cc1CNC(=O)CCc1nc(-c2ccc(C)cc2)no1 was read as dFosB act-1 21* and dFosB act-2 0.
Screening COc1ccc(NC(=O)c2cc(S(=O)(=O)N3CCS(=O)(=O)CC3)ccc2Cl)cc1 returned dFosB act-1 52* and dFosB act-2 2.
`O=C(CN(c1ccccc1Cl)S(=O)(=O)c1ccccc1)N/N=C/c1ccccc1C(=O)O` gave FGF22 binding 0, dFosB act-1 -2, S100A4 MyoIIA -2 and F508del corr -1.
Screening C[C@@H]1CN([C@@H](C)CO)C(=O)CCCn2cc(nn2)CO[C@@H]1CN(C)C(=O)c1cc(-c2ccccc2)on1 returned F508del corr 2.
Screening CCOc1ccccc1NC(=O)Cn1nnc(C(=O)NCc2ccco2)c1N returned dFosB act-1 28* and dFosB act-2 4.
Screening CCOc1ccc(NC(=O)C2CCN(S(C)(=O)=O)CC2)cc1 returned FGF22 binding 0, dFosB act-1 -3, S100A4 MyoIIA -1 and F508del corr 0.
Screening Cc1ccc(NC(=O)[C@H](Cc2c[nH]c3ccccc23)NC(=O)[C@@H]2Cc3ccccc3CN2)c(C)c1 returned FGF22 binding 0, dFosB act-1 34*, S100A4 MyoIIA -2, F508del corr 6 and dFosB act-2 4.
CC/C(=N\NC(=O)CSCc1ccccc1Br)c1ccc2c(c1)OCCO2 was read as dFosB act-1 20* and dFosB act-2 0.
Screening CN(C)CCN(C(=O)c1ccc(C(=O)c2ccccc2)cc1)c1nc2cc3c(cc2s1)OCO3 returned FGF22 binding 0, dFosB act-1 inconclusive, S100A4 MyoIIA -5 and F508del corr 0.
Screening CCC(=O)N1CC2(C1)CN(Cc1ccccc1Cl)[C@@H](CO)c1c2c2ccc(OC)cc2n1C returned FGF22 binding 0, S100A4 MyoIIA 5 and F508del corr -3.
COc1ccc(C(C(=O)NC(C)(C)C)N(CCc2ccccc2)C(=O)CCC(=O)Nc2cc(C)on2)cc1 (configuration not stated) was read as FGF22 binding 0, dFosB act-1 -8, S100A4 MyoIIA -2 and F508del corr -2.
For COc1ccccc1-c1ccc(C2[C@H]3CNC[C@@H]2N3S(=O)(=O)c2ccccc2OC)cc1 (some centres not stated) the results were S100A4 MyoIIA 6 and F508del corr 0.
O=C(/C=C/c1ccccc1)NC(=S)Nc1ccccc1C(=O)NC1CCCCC1 was read as dFosB act-1 39* and dFosB act-2 -4.
CC1CCCCN1C(=O)Nc1cccc(C(F)(F)F)c1 (configuration not stated) was read as FGF22 binding 0, dFosB act-1 -1 and S100A4 MyoIIA 8.
`CN(C)C(=O)C[C@@H]1CC[C@@H](NC(=O)Nc2cccc(F)c2)[C@H](CO)O1` gave FGF22 binding 0, S100A4 MyoIIA -12 and F508del corr 0.
O=C(Cn1nnc(-c2ccccc2F)n1)Nc1cccc2ncccc12 was read as dFosB act-1 26* and dFosB act-2 6.
`CCc1ccccc1NC(=O)c1nnn(CC(=O)Nc2cccc(C)c2C)c1N` gave dFosB act-1 42* and dFosB act-2 -8.
